Measurements published in ChEMBL document CHEMBL5376013, “Design, synthesis and biological evaluation of novel morpholinopyrimidine-5-carbonitrile derivatives as dual PI3K/mTOR inhibitors” (RSC Med Chem, 2024).

Experiments:
Assay type in all cases: functional
Settings in all cases: read-out: GI
[1] = tested on: HL-60; assay: Antitumor activity against human HL-60 cells assessed as growth inhibition at 10 uM relative to control
Outline: (§1)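 After drug addition, plates were incubated 48 h at 37 °C under 5% CO2. Adherent cells were fixed with cold TCA (10% final, 60 min, 4 °C) and suspension cells with 16% final TCA. Staining used 0.4% SRB in 1% acetic acid, solubilized in 10 mM trizma, read at A515. Percent growth was calculated from time-zero, control and treated absorbances.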

[2] = tested on: MOLT-4; assay: Antitumor activity against human MOLT-4 cells assessed as growth inhibition at 10 uM relative to control; outline: as §1
[3] = tested on: EKVX; assay: Antitumor activity against human EKVX cells assessed as growth inhibition at 10 uM relative to control; outline: as §1
[4] = tested on: HOP-62; assay: Antitumor activity against human HOP-62 cells assessed as growth inhibition at 10 uM relative to control; outline: as §1
[5] = tested on: HOP-92; assay: Antitumor activity against human HOP-92 cells assessed as growth inhibition at 10 uM relative to control; outline: as §1
[6] = tested on: NCI-H226; assay: Antitumor activity against human NCI-H226 cells assessed as growth inhibition at 10 uM relative to control; outline: as §1
[7] = tested on: NCI-H322M; assay: Antitumor activity against human NCI-H322M cells assessed as growth inhibition at 10 uM relative to control; outline: as §1
[8] = tested on: NCI-H460; assay: Antitumor activity against human NCI-H460 cells assessed as growth inhibition at 10 uM relative to control; outline: as §1
[9] = tested on: NCI-H522; assay: Antitumor activity against human NCI-H522 cells assessed as growth inhibition at 10 uM relative to control; outline: as §1
[10] = tested on: COLO 205; assay: Antitumor activity against human COLO 205 cells assessed as growth inhibition at 10 uM relative to control; outline: as §1
[11] = tested on: HCT-116; assay: Antitumor activity against human HCT-116 cells assessed as growth inhibition at 10 uM relative to control; outline: as §1
[12] = tested on: HCT-15; assay: Antitumor activity against human HCT-15 cells assessed as growth inhibition at 10 uM relative to control; outline: as §1
[13] = tested on: HT-29; assay: Antitumor activity against human HT-29 cells assessed as growth inhibition at 10 uM relative to control; outline: as §1
[14] = tested on: KM12; assay: Antitumor activity against human KM12 cells assessed as growth inhibition at 10 uM relative to control; outline: as §1
[15] = tested on: SW-620; assay: Antitumor activity against human SW-620 cells assessed as growth inhibition at 10 uM relative to control
Outline: (§2)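 Drug exposure 48 h at 37 °C, 5% CO2. Adherent cells fixed with cold TCA (10% final), suspension cells with TCA (16% final). Stained with 0.4% SRB in 1% acetic acid, dissolved in 10 mM Tris, A515. Growth relative to time-zero and untreated control.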

[16] = tested on: SF-268; assay: Antitumor activity against human SF-268 cells assessed as growth inhibition at 10 uM relative to control; outline: as §1
[17] = tested on: SF-295; assay: Antitumor activity against human SF-295 cells assessed as growth inhibition at 10 uM relative to control; outline: as §1
[18] = tested on: SF-539; assay: Antitumor activity against human SF-539 cells assessed as growth inhibition at 10 uM relative to control; outline: as §1
[19] = tested on: SNB-75; assay: Antitumor activity against human SNB-75 cells assessed as growth inhibition at 10 uM relative to control; outline: as §2
[20] = tested on: U-251; assay: Antitumor activity against human U-251 cells assessed as growth inhibition at 10 uM relative to control; outline: as §2
[21] = tested on: LOX IMVI; assay: Antitumor activity against human LOX IMVI cells assessed as growth inhibition at 10 uM relative to control; outline: as §1
[22] = tested on: M14; assay: Antitumor activity against human M14 cells assessed as growth inhibition at 10 uM relative to control; outline: as §1
[23] = tested on: MDA-MB-435; assay: Antitumor activity against human MDA-MB-435 cells assessed as growth inhibition at 10 uM relative to control; outline: as §1
[24] = tested on: SK-MEL-2; assay: Antitumor activity against human SK-MEL-2 cells assessed as growth inhibition at 10 uM relative to control; outline: as §1
[25] = tested on: SK-MEL-28; assay: Antitumor activity against human SK-MEL-28 cells assessed as growth inhibition at 10 uM relative to control; outline: as §2
[26] = tested on: SK-MEL-5; assay: Antitumor activity against human SK-MEL-5 cells assessed as growth inhibition at 10 uM relative to control; outline: as §2
[27] = tested on: UACC-257; assay: Antitumor activity against human UACC-257 cells assessed as growth inhibition at 10 uM relative to control; outline: as §2
[28] = tested on: UACC-62; assay: Antitumor activity against human UACC-62 cells assessed as growth inhibition at 10 uM relative to control; outline: as §2
[29] = tested on: IGROV-1; assay: Antitumor activity against human IGROV-1 cells assessed as growth inhibition at 10 uM relative to control; outline: as §1
[30] = tested on: OVCAR-3; assay: Antitumor activity against human OVCAR-3 cells assessed as growth inhibition at 10 uM relative to control; outline: as §1
[31] = tested on: OVCAR-4; assay: Antitumor activity against human OVCAR-4 cells assessed as growth inhibition at 10 uM relative to control; outline: as §1
[32] = tested on: OVCAR-8; assay: Antitumor activity against human OVCAR-8 cells assessed as growth inhibition at 10 uM relative to control; outline: as §1
[33] = tested on: SK-OV-3; assay: Antitumor activity against human SK-OV-3 cells assessed as growth inhibition at 10 uM relative to control; outline: as §2
[34] = tested on: 786-0; assay: Antitumor activity against human 786-0 cells assessed as growth inhibition at 10 uM relative to control; outline: as §1
[35] = tested on: A498; assay: Antitumor activity against human A498 cells assessed as growth inhibition at 10 uM relative to control; outline: as §1
[36] = tested on: ACHN; assay: Antitumor activity against human ACHN cells assessed as growth inhibition at 10 uM relative to control; outline: as §1
[37] = tested on: CAKI-1; assay: Antitumor activity against human CAKI-1 cells assessed as growth inhibition at 10 uM relative to control; outline: as §1
[38] = tested on: RXF 393; assay: Antitumor activity against human RXF 393 cells assessed as growth inhibition at 10 uM relative to control; outline: as §1
[39] = tested on: SN12C; assay: Antitumor activity against human SN12C cells assessed as growth inhibition at 10 uM relative to control; outline: as §2
[40] = tested on: UO-31; assay: Antitumor activity against human UO-31 cells assessed as growth inhibition at 10 uM relative to control; outline: as §2
[41] = tested on: PC-3; assay: Antitumor activity against human PC-3 cells assessed as growth inhibition at 10 uM relative to control; outline: as §1
[42] = tested on: DU-145; assay: Antitumor activity against human DU-145 cells assessed as growth inhibition at 10 uM relative to control; outline: as §1
[43] = tested on: MDA-MB-231; assay: Antitumor activity against human MDA-MB-231 cells assessed as growth inhibition at 10 uM relative to control; outline: as §1
[44] = tested on: BT-549; assay: Antitumor activity against human BT-549 cells assessed as growth inhibition at 10 uM relative to control; outline: as §1
[45] = tested on: T47D; assay: Antitumor activity against human T47D cells assessed as growth inhibition at 10 uM relative to control; outline: as §2
[46] = tested on: MDA-MB-468; assay: Antitumor activity against human MDA-MB-468 cells assessed as growth inhibition at 10 uM relative to control; outline: as §1

Work on `N#Cc1c(-c2ccc(Cl)cc2)nc(N/N=C2/C(=O)Nc3ccc(Cl)cc32)nc1N1CCOCC1` yielded an inhibition of growth at 10 µM [1] of under 1%, an inhibition of growth at 10 µM [2] of under 1% and an inhibition of growth at 10 µM [3] of 13.9%. It also gave an inhibition of growth at 10 µM [4] of under 1%, an inhibition of growth at 10 µM [5] of 10.5% and an inhibition of growth at 10 µM [6] of 10.5%. The inhibition of growth at 10 µM [7] was under 1%, the inhibition of growth at 10 µM [8] was under 1% and the inhibition of growth at 10 µM [9] was under 1%. It also gave an inhibition of growth at 10 µM [10] of 1%, an inhibition of growth at 10 µM [11] of under 1% and an inhibition of growth at 10 µM [12] of 1%. For the same molecule, the inhibition of growth at 10 µM [13] was under 1%, the inhibition of growth at 10 µM [14] was under 1% and the inhibition of growth at 10 µM [15] was under 1%. For the same molecule, the inhibition of growth at 10 µM [16] was under 1%, the inhibition of growth at 10 µM [17] was under 1% and the inhibition of growth at 10 µM [18] was under 1%. For the same molecule, the inhibition of growth at 10 µM [19] was 31.3%, the inhibition of growth at 10 µM [20] was under 1% and the inhibition of growth at 10 µM [21] was 16.8%. The inhibition of growth at 10 µM [22] was under 1%, the inhibition of growth at 10 µM [23] was under 1% and the inhibition of growth at 10 µM [24] was under 1%. It also gave an inhibition of growth at 10 µM [25] of under 1%, an inhibition of growth at 10 µM [26] of under 1% and an inhibition of growth at 10 µM [27] of under 1%. It also gave an inhibition of growth at 10 µM [28] of under 1%, an inhibition of growth at 10 µM [29] of under 1% and an inhibition of growth at 10 µM [30] of under 1%. It also gave an inhibition of growth at 10 µM [31] of under 1%, an inhibition of growth at 10 µM [32] of under 1% and an inhibition of growth at 10 µM [33] of under 1%. For the same molecule, the inhibition of growth at 10 µM [34] was under 1%, the inhibition of growth at 10 µM [35] was 26.9% and the inhibition of growth at 10 µM [36] was under 1%. It also gave an inhibition of growth at 10 µM [37] of under 1%, an inhibition of growth at 10 µM [38] of under 1% and an inhibition of growth at 10 µM [39] of under 1%. For the same molecule, the inhibition of growth at 10 µM [40] was 32.5%, the inhibition of growth at 10 µM [41] was under 1% and the inhibition of growth at 10 µM [42] was under 1%. For the same molecule, the inhibition of growth at 10 µM [43] was 17.1%, the inhibition of growth at 10 µM [44] was under 1% and the inhibition of growth at 10 µM [45] was under 1%. It also gave an inhibition of growth at 10 µM [46] of under 1%.
